Rows were chosen to be rich in hits. Some 3.3% of all compounds tested hit in one or more screens of this group.
Myeloid diff 2: myeloid differentiation induction | ER-HoxA9 myeloid progenitors, lysozyme-GFP differentiation, flow cytometry | calls only at 10 µM | hit rate 1% among 360,000;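 active = normalized GFP-positive differentiation at or above the plate's own cutoff, the solvent-only control mean plus 3 SD; inconclusive = no clear call, values can overlap the other calls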;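 also: cells exposed to compound for four days before flow analysis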
ATG4B inh: ATG4B (human) cysteine protease inhibition. Q9Y4P1. ATG4B cleavage of LC3-PLA2, NBD-HPC fluorescence, 1 h. inhibition, % at 8.33 µM. hit rate 0.51% among 340,000; in the data active = inhibition above about 40%
Granule exo inh: blocks lytic granule exocytosis; TALL-104 LAMP-1 surface exposure, flow cytometry; cells stimulated with thapsigargin and PMA; inhibition, % at 10 µM; hit rate 0.66% among 360,000; AID 651702;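 active = inhibition above about 55%, limit read from the data; inconclusive = no clear call, values can overlap the other calls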
Arr AP2 block: inhibitors of human beta-arrestin and AP2 interaction; FITC-arrestin peptide / GST-AP2 beads, flow cytometry; AP2 beta2 appendage carries R879A mutation; inhibition, % at 10 µM; hit rate 0.31% among 340,000; AID 504490;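 active = inhibition above a set limit, near 3 SD of compounds lacking own fluorescence, cut at about 54% in these data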
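system = GST-tagged AP2 beta2-adaptin appendage (R879A) on 4 µm glutathione beads | reagent = FITC-labelled arrestin peptide probe, 50 nM final | schedule = compound with beads 12 min RT, then probe 1 h RT | signal = HyperCyt-sampled flow cytometry, FL1 channel, ex 488/em 535 nm | read-out = percent response from loss of bead-bound FITC fluorescence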
CendR NRP1 mod: alters CendR peptide binding to human NRP-1. O14786. FAM-RPARPAR peptide binding to NRP-1, fluorescence polarization. inhibition, % at 25 µM. hit rate 0.85% among 360,000. AID 602438;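 active = inhibition or corrected inhibition above about 18%, plus a signal ratio from 0.5 to 1.5, limit read from the data, passing the limit was not always enough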
ABCB6 inh 2: human ABCB6 transporter inhibition; Q9NP58; K562-ABCB6 porphyrin accumulation, flow cytometry, 1 h; stronger effect = lower value; fluorescence ratio to DMSO, % at 10 µM; hit rate 0.19% among 360,000;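 active = fluorescence ratio to DMSO below 75%, the collection mean minus 3 SD; inconclusive = too few cells collected in the well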;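 also: signal is porphyrin accumulated inside mitochondria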
Target sequence (Q9NP58 whole entry, looked up): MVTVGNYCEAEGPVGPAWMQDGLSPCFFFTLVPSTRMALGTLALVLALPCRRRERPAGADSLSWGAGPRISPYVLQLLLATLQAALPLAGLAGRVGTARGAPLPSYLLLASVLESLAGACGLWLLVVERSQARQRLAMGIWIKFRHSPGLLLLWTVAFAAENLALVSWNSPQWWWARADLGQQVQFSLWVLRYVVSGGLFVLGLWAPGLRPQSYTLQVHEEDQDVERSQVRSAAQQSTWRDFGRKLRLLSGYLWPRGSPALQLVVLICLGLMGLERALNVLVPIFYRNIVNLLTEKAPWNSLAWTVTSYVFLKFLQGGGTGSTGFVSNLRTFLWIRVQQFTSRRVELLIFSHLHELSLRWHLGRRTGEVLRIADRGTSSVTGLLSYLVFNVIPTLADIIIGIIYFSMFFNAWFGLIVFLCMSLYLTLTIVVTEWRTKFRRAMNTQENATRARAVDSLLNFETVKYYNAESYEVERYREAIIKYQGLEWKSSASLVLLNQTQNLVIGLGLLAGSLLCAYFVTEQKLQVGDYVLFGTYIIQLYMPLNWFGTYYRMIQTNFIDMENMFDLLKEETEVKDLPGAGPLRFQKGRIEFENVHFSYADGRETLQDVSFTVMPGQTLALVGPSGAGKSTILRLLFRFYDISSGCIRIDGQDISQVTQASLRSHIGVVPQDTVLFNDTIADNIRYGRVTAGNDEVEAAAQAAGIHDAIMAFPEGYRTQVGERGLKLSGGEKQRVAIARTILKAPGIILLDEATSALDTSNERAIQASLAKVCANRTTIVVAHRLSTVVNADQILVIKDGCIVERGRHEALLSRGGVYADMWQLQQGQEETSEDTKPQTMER
A number is an active result; . = inactive; ? = inconclusive; / = no result given; + = active, no number.

SMILES	Myeloid diff 2	ATG4B inh	Granule exo inh	Arr AP2 block	CendR NRP1 mod	ABCB6 inh 2
CCC(C)[C@H](NC(=O)C1CC(=O)N(c2ccc3c(c2)OCCO3)C1)C(=O)N1CCCCC1 (stereo partly specified)	.	.	.	.	.	.
Cc1ccc(C)c(-n2c(SCC(=O)NC(C(=O)O)C(C)C)nnc2-c2cccc(Cl)c2)c1 (stereo unspecified)	.	.	.	.	26	.
CC1(C)CC(=O)c2cnc(N3CCc4ccccc43)nc2C1	.	.	.	.	28	.
Cc1cscc1-c1nc(NCC2CC2)nc2ccsc12	.	/	.	/	.	.
Cc1ccc(SCC(=O)OCC(=O)N(CCC#N)c2ccccc2)cc1	.	.	.	.	31	.
c1ccc(-c2cnn3c(-c4ccccc4)c(-c4ccccc4)nc3n2)cc1	+	.	.	.	.	.
COc1cc(CNC(C)C23CC4CC(CC(C4)C2)C3)ccc1OCC(=O)NC(C)(C)C (stereo unspecified)	.	.	.	.	.	.
O=[N+]([O-])c1cc(Cc2ccccc2)cc(C=Nc2ccc(N3CCOCC3)cc2)c1O	.	.	.	.	.	.
O=C(CC1(O)C(=O)Nc2cc(Cl)cc(Cl)c21)c1ccccc1O (stereo unspecified)	.	.	.	.	43	.
CCOc1ccccc1/C=C/c1onc(C)c1S(=O)(=O)N1CCC(C(=O)N2CCCCCC2)CC1	.	.	.	.	.	.
S=C(NCC1CCCO1)Nc1cc(Cl)c(Cl)cc1Cl (stereo unspecified)	.	.	.	.	.	.
O=C(Nc1ccc(Cl)cc1)C(Cl)C(=O)c1ccccc1 (stereo unspecified)	.	.	96	.	.	.
O=C(NCC1CCCO1)C(c1ccccn1)N(Cc1ccccc1Cl)C(=O)CN1C(=O)c2ccccc2S1(=O)=O (stereo unspecified)	.	.	.	.	.	.
c1ccc(-c2ccccc2OCCCCN2CCCCCC2)cc1	.	.	.	/	.	.
CC(C)CC(C(=O)NC1CCCCC1)N(Cc1ccccc1)C(=O)c1snc(C(N)=O)c1N (stereo unspecified)	?	.	.	.	.	.
CC(=O)Nc1ccc(Oc2cc(C#N)c(C#N)cc2N2CCOCC2)cc1	.	.	.	.	41	.
COc1ccc(C(C(=O)NC(C)(C)C)N(C(=O)CCC(=O)Nc2cc(C)on2)c2c(C)cccc2C)cc1 (stereo unspecified)	.	.	.	.	31	.
Cc1cccc2sc(NS(C)(=O)=O)nc12	.	.	.	.	.	.
Cc1ccc(C(=O)Nc2ccccc2C(=O)Nc2ccccn2)cc1Cl	.	.	.	.	28	.
CCC(=O)c1c[nH]c(C(=O)NCc2cccnc2)c1	.	.	.	.	22	.
Cc1ccc(-c2ccc(/C=C/C(=O)c3ccccc3)o2)cc1	?	.	68	.	.	.
O=C(N/N=C/c1ccsc1)c1cc2ccccc2o1	.	.	.	.	.	.
Cc1cc(NC(=O)CSc2nnc(-c3ccncc3)n2C)n(-c2ccccc2)n1	+	.	.	.	.	.
O=C(OC1CCOC1=O)C1CCN(S(=O)(=O)c2c(Cl)cccc2Cl)CC1 (stereo unspecified)	/	.	.	.	20	.
O=c1oc(/C=C/c2ccccc2)nc2sc3c(c12)CCC3	.	.	.	.	25	.
SMILES	Myeloid diff 2	ATG4B inh	Granule exo inh	Arr AP2 block	CendR NRP1 mod	ABCB6 inh 2
Cc1cc(C)c(C)c(S(=O)(=O)N2CCN(C(=O)c3ccccc3OCc3c(C)noc3C)CC2)c1C	.	.	.	.	.	.
Cc1ccc(C(=O)N(C)CCOc2ccccc2)cc1S(=O)(=O)N1CCCCC1	.	.	.	.	.	.
O=C1NN(c2ccccc2)C(=O)/C1=C\c1cccn1-c1ccc(Cl)c([N+](=O)[O-])c1	+	.	.	.	.	.
Cc1ccc(NC(=O)c2cc(N3C(=O)C4CCCCC4C3=O)ccc2N2CCOCC2)cc1 (stereo unspecified)	.	.	.	.	25	.
COc1ccc(NC(=O)C(C)Sc2ccccc2)cc1 (stereo unspecified)	.	.	.	.	42	.
O=C1C(C=NCCN2CCOCC2)=C(O)c2ccccc21	.	.	.	.	27	.
O=C(Nc1cccc(F)c1)C1CCCN(S(=O)(=O)c2ccc(-n3cnnn3)cc2)C1 (stereo unspecified)	.	.	.	.	.	.
COc1ccc(S(=O)(=O)Nc2ccc3c(c2)C(=O)N([C@@H](C)CO)C[C@@H](C)[C@H](CN(C)C(=O)CCCN(C)C)OCCCC[C@H](C)O3)cc1	.	/	.	/	.	.
CC1(C)CC(NCCN2CCN(C3=CC(=C(C#N)C#N)CC(C)(C)C3)CC2)=CC(=C(C#N)C#N)C1	.	.	.	.	.	.
O=C(NCc1ccccc1)c1n[nH]nc1-c1ccccc1O	+	.	.	.	.	.
CN(C(=O)c1cccc(NC(=O)Cc2ccc(NC(=O)C3CCN(C(=O)C4CCCCC4)CC3)cc2)c1)C1CCCCC1	.	.	.	.	.	.
O=C(O)c1cc(-c2ccc3ccccc3c2)nc2ccc(F)cc12	+	.	.	.	.	.
O=C(O)c1cccc2c1C(=O)c1ccccc1-2	.	.	.	.	.	.
C[C@H]1CN([C@@H](C)CO)C(=O)c2cccc(NC(=O)C3CC3)c2O[C@H]1CN(C)S(=O)(=O)c1ccccc1	.	.	.	.	.	.
O=C(CNC(=S)N(CCCN1CCOCC1)Cc1cccs1)NCCN1CCOCC1	.	.	.	.	.	.
O=C(/C=C/c1ccc(-c2ccccc2[N+](=O)[O-])o1)c1ccc(F)cc1	.	.	80	.	.	.
Cc1ccc2c(c1)C(c1ccc(N3CCOCC3)cc1)=NNC(c1cccs1)=N2	.	.	.	.	.	.
N#C/C(=C\c1ccc(OC(=O)c2ccc(Cl)s2)cc1)c1nc2ccccc2[nH]1	.	.	.	.	39	.
O=C(O)c1ccc(COc2ccccc2C=C2C(=O)c3ccccc3C2=O)cc1	+	.	.	.	.	.
O=C(C[n+]1cccc(C(=O)Nc2ccccc2)c1)c1ccc(Cl)cc1	.	/	.	/	.	.
CCOC(=O)c1cnc2ccc(Br)cc2c1NCCCN1CCOCC1	.	.	.	.	.	.
Cc1ccc(C(=O)N/C(=C\c2ccc([N+](=O)[O-])cc2)C(=O)NCCc2ccccc2)cc1	.	.	.	.	.	71
COc1ccc(-n2nnnc2C(CCc2ccccc2)N2CCN(C/C=C/c3ccccc3)CC2)cc1 (stereo unspecified)	.	/	.	/	24	.
Cc1cccc(-n2ccnc2CN2CCC(CO)(Cc3ccccc3)CC2)c1	.	.	.	.	.	.
Cc1ccc(S(=O)(=O)Nc2ccccc2F)cc1C(=O)NNC(=O)c1ccccc1O	.	.	.	.	.	.
COc1ccc(Nc2c(-c3ccco3)nc3ccc(C)cn23)cc1	+	.	.	.	.	.
COc1ccc(C2=NOC(C(=O)NCc3ccco3)C2)cc1 (stereo unspecified)	.	.	.	.	.	.
Cc1nc(CCNC(=O)C2CCC(=O)N(Cc3ccc(Cl)cc3)C2)sc1C (stereo unspecified)	?	.	.	.	.	.

Screening results (PubChem)
